Published values collected from several papers.
Organism: Mycobacterium tuberculosis
Effect on: microbial growth

CO[C@H]1/C=C/O[C@@]2(C)Oc3c(C)c(O)c4c(O)c(c(/C=N/N5CCN(C)CC5)c(O)c4c3C2=O)NC(=O)/C(C)=C\C=C\[C@H](C)[C@H](O)[C@@H](C)[C@@H](O)[C@@H](C)[C@H](OC(C)=O)[C@@H]1C
MIC (resazurin; ATCC35801 ERDMAN; 7 days): 0.05 µg/mL

O=C(O)c1cc(O)c2c(c1)C(=O)c1cccc(O)c1C2=O
MIC (resazurin; H37RV): > 320 µM

CCN1CCc2c(sc(N)c2C(=O)NC23CC4CC(CC(C4)C2)C3)C1
MIC (resazurin; H37RV): > 200 µM

CC[C@@H](CO)NCCN[C@@H](CC)CO
MIC (H37RV; 7 days): 0.8 µg/mL

CO[C@H]1/C=C/O[C@@]2(C)Oc3c(C)c(O)c4c(O)c(c(/C=N/N5CCN(C)CC5)c(O)c4c3C2=O)NC(=O)/C(C)=C\C=C\[C@H](C)[C@H](O)[C@@H](C)[C@@H](O)[C@@H](C)[C@H](OC(C)=O)[C@@H]1C
MIC (H37RV; 14 days): 0.17 µg/mL

CCOC(=O)c1c(NC(=O)c2cc(C(F)(F)F)cc(C(F)(F)F)c2)sc2c1CCN(C(=O)OC(C)(C)C)C2
MIC (resazurin; H37RV): < 100 µM

O=C1c2cccc(O)c2C(=O)c2c(O)cc(CO)cc21
MIC (resazurin; H37RV): > 320 µM

CCOC(=O)c1c(NC(=O)c2cc(C(F)(F)F)cc(C(F)(F)F)c2)sc2c1CCN(CC)C2
MIC (resazurin; H37RV): > 200 µM

CC[C@@H](CO)NCCN[C@@H](CC)CO
MIC (H37RV; 14 days): 0.78 µg/mL

COc1cccc2c1C(=O)c1c(O)c3c(c(O)c1C2=O)C[C@@](O)(C(=O)CO)C[C@@H]3O[C@H]1C[C@H](N)[C@H](O)[C@H](C)O1
MIC (resazurin; H37RV): 5 µM
